This excerpt belongs to a sample that is enriched for hits.
GASC1 inh – inhibitors of human demethylase GASC-1 KDM4C. inhibition, % at 12.5 µM. Q9H3R0. GST-KDM4C 2-372, H3K9me3 peptide, LANCE TR-FRET. hit rate 0.15% among 96,000;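 active means mean replicate inhibition above about 25%, with at least 55% of replicates also reaching it, limit read from the data, passing the limit was not always enough; inconclusive means only one of those two conditions met; inactive means neither condition met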
Target sequence (Q9H3R0 2-372 limits assumed): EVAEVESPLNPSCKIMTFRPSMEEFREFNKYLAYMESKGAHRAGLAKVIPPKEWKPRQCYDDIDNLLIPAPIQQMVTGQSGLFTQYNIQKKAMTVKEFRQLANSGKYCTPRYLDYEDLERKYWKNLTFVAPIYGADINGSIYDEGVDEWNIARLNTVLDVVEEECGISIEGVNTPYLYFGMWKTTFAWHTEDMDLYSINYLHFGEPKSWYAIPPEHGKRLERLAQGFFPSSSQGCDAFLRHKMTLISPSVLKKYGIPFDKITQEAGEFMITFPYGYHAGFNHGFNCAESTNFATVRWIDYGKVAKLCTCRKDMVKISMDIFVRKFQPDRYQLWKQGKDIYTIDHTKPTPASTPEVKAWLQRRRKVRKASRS
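System: N-terminal GST-fused human GASC-1 (KDM4C) fragment, residues 2-372 / Amount: 10 nM GST-KDM4C in enzyme reaction / Also added: H3K9me3 peptide with Fe(II)/2OG / Times: 30 min demethylation and 1 h detection at room temperature / Signal: LANCE TR-FRET / Read-out basis: Fall in 671/618 emission ratio as inhibition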
IDH1 mut inh – blocks human IDH1 R132H reductase activity | inhibition, % at 10 µM | O75874 | diaphorase/resazurin fluorescence, 60 min | hit rate 0.18% among 70,000; in the data active means inhibition above about 34%; inconclusive means no clear call, values can overlap the other calls; inactive means below about 11%;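 further: 0% = DMSO and 100% = no enzyme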
Target sequence (O75874 whole entry R132H): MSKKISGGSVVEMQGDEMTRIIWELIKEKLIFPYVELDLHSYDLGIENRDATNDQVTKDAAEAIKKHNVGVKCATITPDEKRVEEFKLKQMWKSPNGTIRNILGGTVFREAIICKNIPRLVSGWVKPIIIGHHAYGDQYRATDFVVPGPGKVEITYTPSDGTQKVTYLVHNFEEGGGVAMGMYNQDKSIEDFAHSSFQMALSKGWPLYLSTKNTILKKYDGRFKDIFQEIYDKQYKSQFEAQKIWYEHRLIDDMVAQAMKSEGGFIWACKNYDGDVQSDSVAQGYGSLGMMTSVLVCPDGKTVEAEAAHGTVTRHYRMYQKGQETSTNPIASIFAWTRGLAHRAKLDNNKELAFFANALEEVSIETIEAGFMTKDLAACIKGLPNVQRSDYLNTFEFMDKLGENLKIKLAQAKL
T cruzi growth-1 – T. cruzi proliferation inhibition. T. cruzi beta-gal in NIH3T3, GalScreen luminescence, 90 h. inhibition, % at 8.34 µM. hit rate 5.9% among 77,000;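 active means mean inhibition above about 93%, with at least 55% of replicates each passing it, limit read from the data, passing the limit was not always enough; inconclusive means only one of those two conditions holds; inactive means neither condition holds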
T cruzi growth-2 – blocks T. cruzi growth in NIH3T3 host cells | inhibition, % at 8.35 µM | T. cruzi beta-gal in NIH3T3, GalScreen luminescence, 90 h | AID 651739 | shares compounds with T cruzi growth-1 | hit rate 72% among 5,600;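 active means mean replicate inhibition above about 95% and at least 55% of replicates individually reaching it, limit read from the data; inconclusive means only one of the two criteria is met; inactive means neither criterion is met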
T cruzi growth-3 – blocks T. cruzi growth in NIH3T3 host cells | shares compounds with T cruzi growth-1 | T. cruzi beta-gal in NIH3T3, GalScreen luminescence, 90 h | inhibition, % at 2.09 µM | hit rate 21% among 5,600;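 active means mean inhibition above about 95%, with at least 55% of replicates also reaching it, limit read from the data; inconclusive means meets just one of the two conditions; inactive means meets neither condition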;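 further: plate controls were neutral control median for no effect and positive control median for full effect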
3T3 cytotox – kills mouse NIH/3T3 fibroblasts; shares compounds with T cruzi growth-1; NIH/3T3 viability, CellTiter-Glo ATP luminescence, 90 h; cytotoxicity (signal decrease), % at 8.35 µM; hit rate 14% among 5,600;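 active means mean signal decrease across replicates above about 35% based on untreated-well scatter, with enough replicates individually passing, limit read from the data; inconclusive means no rule stated though some were filed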;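 further: 0% = median of neutral control wells and 100% = median of positive control wells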
NIH3T3 tox 2 – kills mouse NIH/3T3 fibroblasts. shares compounds with T cruzi growth-1. NIH/3T3 viability, CellTiter-Glo ATP luminescence, 90 h. inhibition, % at 24.9 µM. hit rate 56% among 5,600;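 active means mean loss of cell viability signal at or above a set limit, and enough replicates individually reaching it; inconclusive means meets only the mean limit or only the replicate share; inactive means meets neither condition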;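 further: 0% = median of neutral control wells and 100% = median of positive control wells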
Numbers without * were called inactive; u = inconclusive; x = no result shown.

SMILES	GASC1 inh	IDH1 mut inh	T cruzi growth-1	T cruzi growth-2	T cruzi growth-3	3T3 cytotox	NIH3T3 tox 2
CN(CC(=O)Nc1ccc(Br)cc1F)S(=O)(=O)c1ccc(F)cc1	x	2.0	x	x	x	x	x
COc1cc2c(cc1NC(=O)C(C)Oc1cccc(Cl)c1)oc1ccccc12 (stereo unspecified)	x	0.0	x	x	x	x	x
Cc1ccc(-n2c(SCC(=O)Nc3cccc(C)c3C)nnc2-c2ccncc2)cc1C	x	0.3	x	x	x	x	x
O=C(CN1CCOCC1)N[C@H]1CC[C@@H](CCNC(=O)Nc2cc(F)ccc2F)O[C@@H]1CO	2.1	0.1	-17.2	x	x	x	x
COCC#Cc1ccc2c(c1)O[C@@H](CN(C)Cc1ccccc1F)[C@H](C)CN([C@@H](C)CO)S2(=O)=O	-2.0	-0.2	22.7	x	x	x	x
C[C@@H]1CCCCO[C@@H](CN(C)Cc2ccc(C(F)(F)F)cc2)[C@@H](C)CN([C@@H](C)CO)C(=O)c2cc(NC(=O)Nc3ccc4c(c3)OCO4)ccc2O1	-1.0	1.5	85.5	x	x	x	x
COCc1ccccc1Cn1cnc2ccccc21	x	0.0	x	x	x	x	x
COc1ccc(-c2noc(CN(C(C)C)S(=O)(=O)c3ccccc3)n2)cc1	x	-1.0	x	x	x	x	x
C[C@@H]1CN([C@@H](C)CO)C(=O)c2cc(C#Cc3ccccn3)cnc2O[C@H]1CN(C)Cc1ccccc1	0.1	-0.2	127.6*	105.0*	91.6	0.9	10.2
Cc1noc(C)c1NC(=O)Nc1ccc2c(c1)C(=O)N(C)[C@H]1CC[C@@H](CC(=O)N[C@H]3CCN(Cc4ccccc4)C3)O[C@@H]1CO2	0.5	x	104.4*	-22.7	13.5	0.4	-6.7
O=C(Nc1ccccc1)N1CCCCN2[C@@H](CO)[C@@H](c3ccc(C#CC4CC4)cc3)[C@@H]2C1	-0.7	x	50.7	x	x	x	x
Cn1c(SCC(=O)Nc2cccc3ccccc23)nnc1-c1ccc(F)cc1	x	0.5	x	x	x	x	x
CCc1ccc(OCC(=O)Nc2cc(OC)ccc2OC)c(Br)c1	x	-0.3	x	x	x	x	x
COc1ccc(NC(=O)Nc2ccc3c(c2)C(=O)N([C@H](C)CO)C[C@H](C)[C@H](CN(C)C(=O)Nc2ccc(C(F)(F)F)cc2)OCCCC[C@H](C)O3)cc1	0.1	-1.0	u	108.6*	98.7*	5.0	6.9
CN1C(=O)c2cc(NC(=O)c3ccc(F)c(F)c3)ccc2OC[C@@H]2O[C@H](CC(=O)N[C@@H]3CCN(Cc4ccccc4)C3)CC[C@@H]21	2.8	x	107.9*	u	87.5	13.0	54.5*
OC[C@@H]1[C@@H](c2ccc(/C=C/c3ccccc3)cc2)[C@H]2CN(Cc3ccncc3)CCCCN12	4.0	x	96.6*	104.6*	51.4	46.5*	101.7*
CCC(=O)N1CCCCN2[C@H](C1)[C@H](c1ccc(-c3cccc(C(=O)N(C)C)c3)cc1)[C@@H]2CO	3.0	x	80.6	x	x	x	x
C[C@@H]1CN([C@H](C)CO)C(=O)c2cc(NC(=O)NC3CCCCC3)ccc2O[C@@H](C)CCCCO[C@@H]1CN(C)S(=O)(=O)c1cccs1	-2.6	-1.1	89.5	x	x	x	x
N#C[C@H]1[C@H](c2ccc(-c3cccc(F)c3)cc2)[C@@H](CO)N1S(=O)(=O)c1cccc(F)c1	-2.4	x	97.7*	104.5*	58.8	41.3*	103.9*
CCN(C[C@@H]1[C@@H](c2ccccc2)[C@@H](CO)N1C(=O)C1CC1)C(=O)NC1CCCC1	-2.3	x	16.2	x	x	x	x
COc1ccc(-c2ccc3c(c2)O[C@@H](CN(C)C(=O)c2ccccc2F)[C@H](C)CN([C@H](C)CO)S3(=O)=O)cc1	-2.5	-0.2	113.7*	104.8*	66.9	39.5*	70.2*
Cc1c(NC(=O)COc2ccc([N+](=O)[O-])cc2)cccc1-c1nc2ccccc2[nH]1	x	0.0	x	x	x	x	x
C[C@@H]1CCCCO[C@@H](CN(C)C(=O)Nc2ccc(F)cc2)[C@H](C)CN([C@@H](C)CO)C(=O)c2cc(NC(=O)c3ccccc3)ccc2O1	-0.6	x	56.6	x	x	x	x
COc1ccc(S(=O)(=O)N(C)CC(=O)N2CCOCC2)cc1OC	x	0.2	x	x	x	x	x
COc1cccc(NC(=O)c2ccc(NCc3cccnc3)c([N+](=O)[O-])c2)c1	x	-0.3	x	x	x	x	x
SMILES	GASC1 inh	IDH1 mut inh	T cruzi growth-1	T cruzi growth-2	T cruzi growth-3	3T3 cytotox	NIH3T3 tox 2
COc1ccc(S(=O)(=O)Nc2ccc3c(c2)CC(=O)N([C@@H](C)CO)C[C@H](C)[C@@H](CN(C)Cc2ccccc2)O3)cc1	-0.5	-0.5	78.7	x	x	x	x
N#C[C@H]1[C@@H](c2ccc(C#Cc3cccc(F)c3)cc2)[C@@H](CO)N1C(=O)C1CCCC1	2.0	x	93.3	x	x	x	x
Cc1cc(=O)n2[nH]c(NCc3cccc([N+](=O)[O-])c3)nc2n1	x	0.3	x	x	x	x	x
CCc1nc2sc3c(c2c2nnc(SCC(=O)Nc4ccccc4)n12)CCC3	x	0.0	x	x	x	x	x
C[C@H](CO)N1C[C@H](C)[C@@H](CN(C)S(=O)(=O)c2ccc(F)cc2)Oc2c(NC(=O)Nc3ccc(C(F)(F)F)cc3)cccc2C1=O	-1.2	-1.3	x	x	x	x	x
COc1cccc(-c2ccc3c(c2)[C@H]2[C@H](CCN2C(=O)C2CCOCC2)[C@H](CO)N3)c1	-2.0	x	u	103.0*	65.4	3.2	20.1
C[C@@H]1CN([C@H](C)CO)C(=O)c2cccc(NC(=O)c3ccc(-c4nccs4)cc3)c2O[C@H]1CN(C)Cc1ccc(C(=O)Nc2ccccc2N)cc1	-1.3	0.4	71.8	x	x	x	x
COc1ccc(S(=O)(=O)N(C)C[C@@H]2OCCCC[C@H](C)Oc3ccc(NS(=O)(=O)c4ccccc4)cc3C(=O)N([C@H](C)CO)C[C@@H]2C)cc1	0.7	2.7	66.9	x	x	x	x
C[C@H](CO)N1C[C@H](C)[C@@H](CN(C)C(=O)c2ccccc2F)Oc2ncc(C#Cc3ccncc3)cc2C1=O	-1.8	0.5	x	x	x	x	x
C[C@@H]1CCCCO[C@@H](CN(C)C(=O)c2ccccc2)[C@H](C)CN([C@@H](C)CO)C(=O)c2cc(NC(=O)Nc3ccc(C(F)(F)F)cc3)ccc2O1	-0.2	1.1	102.2*	105.2*	107.8*	-7.8	-5.7
CCCNC(=O)[C@@H]1[C@@H](CO)[C@@H]2Cn3c(cccc3=O)[C@H]1N2CCC(F)(F)F	-0.1	x	93.9*	u	-25.8	11.3	-7.5

Screens deposited in PubChem by Broad Institute.
